From PubChem BioAssay
Kir21 inh: inhibitors of mouse Kir2.1 inward-rectifier potassium channel; Inward rectifier potassium channel 2 (Mus musculus), P35561; HEK293-Kir2.1, FluxOR thallium flux fluorescence; hits give low values; B-score at 10 µM; actives 0.85% (n = 310,000); AID 1672, 2009;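 active = fluorescence ratio B-score at or below minus 3 SD of library scores, with starting-brightness B-score within 2 SD, cut at about -4.2 in these data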;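 also: channel flux triggered by added potassium and thallium sulfate stimulus; B-score of peak minus minimum fluorescence over baseline after thallium stimulus; more negative B-score means stronger Kir2.1 block with less thallium influx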
KCNK3 inh: human KCNK3 channel inhibitors, primary screen, CHO cells, FluxOR thallium flux, B-score; Potassium channel subfamily K member 3 (Homo sapiens), O14649; FluxOR fluorescence; hits give low values; B-score at 10 µM; actives 0.84% (n = 340,000);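 active = B-score under library mean minus 4 SD, starting fluorescence ratio at most library mean plus 5 SD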;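 also: more negative B-score means stronger inhibition of thallium flux through KCNK3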
KCNQ1 pot: potentiators or activators of KCNQ1 channel, primary screen, cell-based, thallium flux, high-throughput; Potassium voltage-gated channel subfamily KQT member 1 (Homo sapiens), P51787; CHO-K1 KCNQ1, thallium flux FluxOR fluorescence; hits give high values; B-score at 10 µM; actives 0.35% (n = 310,000); AID 2648, 2010;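 active = fluorescence ratio B-score, a plate-corrected score, at least three library SD, with initial intensity B-score within 5 SD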
Target sequence (P51787 whole entry, looked up): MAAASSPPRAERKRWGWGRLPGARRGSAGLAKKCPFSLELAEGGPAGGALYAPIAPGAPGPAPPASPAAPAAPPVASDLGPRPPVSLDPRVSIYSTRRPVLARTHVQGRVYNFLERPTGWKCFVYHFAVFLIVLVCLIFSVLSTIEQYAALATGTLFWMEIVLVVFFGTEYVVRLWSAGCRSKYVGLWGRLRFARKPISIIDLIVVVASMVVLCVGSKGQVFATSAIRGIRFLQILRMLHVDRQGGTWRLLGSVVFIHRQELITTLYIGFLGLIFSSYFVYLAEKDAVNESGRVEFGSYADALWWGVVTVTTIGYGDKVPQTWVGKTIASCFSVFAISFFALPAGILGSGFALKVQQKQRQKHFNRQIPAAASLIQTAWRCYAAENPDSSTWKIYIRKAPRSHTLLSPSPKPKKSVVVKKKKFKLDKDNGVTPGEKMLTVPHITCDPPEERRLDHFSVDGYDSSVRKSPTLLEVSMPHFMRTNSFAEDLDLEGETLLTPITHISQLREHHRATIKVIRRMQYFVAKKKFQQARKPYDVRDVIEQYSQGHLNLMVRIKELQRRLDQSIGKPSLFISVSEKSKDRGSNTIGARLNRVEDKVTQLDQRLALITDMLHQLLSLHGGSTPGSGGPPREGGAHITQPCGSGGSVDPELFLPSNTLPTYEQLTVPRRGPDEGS
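System: CHO-K1 cells stably expressing KCNQ1 / Medium: assay buffer for compound exposure, DMSO matched across wells / Reagent: thallium- and potassium-containing depolarizing buffer / Compound: one concentration, matched DMSO / Incubation: 20 min compound pretreatment at room temperature / Measured by: kinetic FluxOR fluorescence, 10 s baseline plus 110 s post-stimulus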
KCNQ1 inh: inhibitors of human KCNQ1 channel, primary screen, cell-based, thallium flux, high-throughput; CHO-K1 KCNQ1, FluxOR thallium flux fluorescence; hits give high values; Potassium voltage-gated channel subfamily KQT member 1 (Homo sapiens), P51787; actives 1.3% (n = 310,000); B-score at 10 µM;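 active = compounds whose thallium flux B-score, printed positive for inhibition, exceeds three library SD while starting fluorescence stays within three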;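 also: channel opened by potassium depolarization with thallium stimulus after 20 min compound exposure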
KCNK9 block: KCNK9 potassium channel inhibitors, primary screen, HEK293 cells, thallium flux; FluxOR thallium flux fluorescence; hits give low values; B-score at 10 µM; actives 1.2% (n = 310,000); AID 488922, 2010;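 active = ratio B-score over 3 SD below the library mean, with starting fluorescence within 5 SD of its mean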;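 also: negative B-score means less thallium flux so channel inhibition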
hERG rescue: hERG rescue from dofetilide block, primary screen, cell-based, CHO-hERG, FluxOR thallium flux, dofetilide IC70 | activation (rescue from dofetilide block), less the hit threshold, % at 10 µM | actives 0.51% (n = 310,000) | dofetilide IC70 present | AID 1511, 2009 | Voltage-gated inwardly rectifying potassium channel KCNH2 (Homo sapiens), Q12809;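 active = activation above the mean of controls blocked by dofetilide plus 5 SD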;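 also: thallium influx through hERG after potassium depolarization seen as dye fluorescence rise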
* = called active by the depositor; i = inactive; nt = no result shown. In the library only some 3.8% were active in any assay of this set; here they are far more common.

SMILES	Kir21 inh	KCNK3 inh	KCNQ1 pot	KCNQ1 inh	KCNK9 block	hERG rescue
COc1ccc(N/C=C(\C#N)c2nc3ccccc3n2C)c(OC)c1	1.2	i	i	i	-7*	-14
COc1cccc(NC(=O)Nc2nc(SC)ns2)c1	-0.3	i	i	i	i	0
CCOc1cc2c(cc1OCC)CN(C(=O)c1cccc(S(=O)(=O)N3CCCC3)c1)CC2	nt	-9.9*	nt	nt	nt	nt
O=S(=O)(c1ccccc1)N1CCN=C1SCc1cccnc1	-4.2*	i	i	i	i	-5
Cc1cccc(CS(=O)(=O)c2ncc(Cl)c(C(=O)Nc3c(C)cccc3C)n2)c1	-12*	i	i	i	-6.7*	-18
O=C(CSc1n[nH]c(-c2ccc(S(=O)(=O)N3CCCCC3)cc2)n1)Nc1nccs1	1.9	i	i	i	i	6.5*
OC1CCN(Cc2cccc3ccccc23)CC1	-2.7	i	i	i	i	-9
CCOC(=O)c1c(NC(=O)C2c3ccccc3Oc3ccccc32)sc(C(C)=O)c1C	2.3	i	i	i	-7.4*	-12
Cc1ccc(NC(=O)Cn2c(=O)oc3ccccc32)cc1Cl	1.4	i	i	i	i	-4
CCOC(=O)c1cc2sccc2n1CC(=O)O	-1.6	i	i	i	i	-6
Cc1ccc(C(NC(=O)NC(C)c2ccccc2)C(Cl)(Cl)Cl)cc1F (stereo not drawn)	3.2	i	i	7*	i	-3
O=c1[nH]cc(-c2ccccc2)c(=O)[nH]1	0.03	i	12*	i	i	-2
CCCn1c(=O)c(C(=O)N/N=C/c2ccccc2F)c(O)c2ccccc21	-1.3	i	i	i	i	-6
O=C(NCCN1CCN(c2cccc(Cl)c2)CC1)Nc1ccccc1	-0.13	i	i	i	i	-10
CCN(C(=O)Cn1cnc2c1c(=O)n(C)c(=O)n2C)C1CCS(=O)(=O)C1 (stereo not drawn)	nt	i	nt	nt	nt	nt
C/C(CC(=O)Nc1ccc(Cl)cc1C(F)(F)F)=N\NC(=O)c1ccccn1	-0.45	i	i	i	i	-6
Cc1c(OCC(=O)NCCN2CCOCC2)ccc2c3c(c(=O)oc12)CCC3	1.5	i	i	i	i	-6
N#Cc1ccccc1NS(=O)(=O)c1cc2c3c(c1)CCC(=O)N3CCC2	1.1	i	8*	i	i	-7
COc1ccccc1CNS(=O)(=O)c1cc(C(=O)N(C)Cc2cccnc2)c(Cl)cc1Cl	nt	i	nt	nt	nt	nt
COc1ccc(-c2csc(NC(=S)NC(=O)c3ccco3)n2)cc1Br	-0.17	i	i	i	i	11*
O=C(O)CSCC(=O)N(Cc1ccccc1)c1nc(-c2ccccc2)c(-c2ccccc2)s1	1.6	i	i	8*	i	-13
O=C(c1cccc(S(=O)(=O)N2CCOCC2)c1)N(CCO)Cc1ccccc1	-2.6	i	i	i	i	-10
CC(=O)/C=C1/C(=O)Nc2ccccc21	-5.2*	i	i	i	i	-3
C/C(=N\N=C(N)N)c1ccc(Cl)cc1Cl	-7.2*	i	i	i	i	-9
Cc1cc(O)c(C(C)C)cc1NC(=O)c1ccccc1Cl	-2.1	i	i	i	i	-11
Cc1ccc(S(=O)(=O)NCc2ccco2)cc1C	0.84	i	i	i	i	-3
C/C(Cl)=C\Cn1c(O)c(N=NC(N)=S)c2cc(Br)ccc21	2.4	i	19*	i	i	26*
c1ccc(-c2nc3nc4ccccc4nc3n2Cc2ccco2)cc1	-0.71	i	i	i	i	-7
